Screening results from PubChem.
Compounds with a hit are over-represented: about 2.3% of the library has one in this group of screens.
DNMT1 inh = human DNMT1 methyltransferase inhibitors, primary screen, biochemical, molecular beacon, fluorescence, HinP1I cleavage, uHTS; inhibition (reported as % activation of signal), % at 10 µM; DNA (cytosine-5)-methyltransferase 1 (Homo sapiens), P26358; actives 0.83% (n = 360,000); AID 588458, 2011; in the data active = inhibition above about 50%
STEP inh = STEP phosphatase inhibitors, primary screen, biochemical, fluorescence intensity, uHTS | Tyrosine-protein phosphatase non-receptor type 5 (Homo sapiens), P54829 | recombinant STEP, OMFP fluorogenic substrate | inhibition, % at 20 µM | actives 0.25% (n = 360,000) | AID 588621, 2011;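 active = inhibition at 20 µM, scaled per plate between control wells, above about 37%, limit read from the data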;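 note: 0% = DMSO with enzyme and substrate and 100% = substrate only without enzyme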
Target sequence (P54829 whole entry, looked up): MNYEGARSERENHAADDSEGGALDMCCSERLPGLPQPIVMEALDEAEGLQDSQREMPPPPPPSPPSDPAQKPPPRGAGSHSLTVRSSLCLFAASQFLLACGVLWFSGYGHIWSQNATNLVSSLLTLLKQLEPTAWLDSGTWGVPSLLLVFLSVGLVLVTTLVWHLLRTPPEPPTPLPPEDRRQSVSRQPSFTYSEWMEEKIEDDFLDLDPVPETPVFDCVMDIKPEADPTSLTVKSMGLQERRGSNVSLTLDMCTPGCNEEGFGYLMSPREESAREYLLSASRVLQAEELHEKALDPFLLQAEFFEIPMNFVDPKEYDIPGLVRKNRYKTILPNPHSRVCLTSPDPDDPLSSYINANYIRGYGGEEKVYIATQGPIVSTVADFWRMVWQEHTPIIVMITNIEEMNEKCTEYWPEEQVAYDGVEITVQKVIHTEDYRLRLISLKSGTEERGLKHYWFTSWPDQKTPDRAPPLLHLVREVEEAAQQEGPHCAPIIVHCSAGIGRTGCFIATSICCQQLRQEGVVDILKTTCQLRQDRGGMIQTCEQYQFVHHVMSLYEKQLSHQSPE
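Test system: STEP tyrosine phosphatase / Reagent: OMFP at 25 µM / Doses: 20 µM, 1% DMSO / Read-out: percent inhibition scaled to no-enzyme and uninhibited-enzyme controls, plate-pattern corrected / Detection: FITC-channel fluorescence of OMFP product / Medium: Bis-Tris buffer pH 6.0, 2.5 mM DTT, 0.005% Tween 20 / Schedule: 20 min at room temperature, dark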
SUMO1 PPI mod = modulators of SUMO1 protein-protein interactions, primary screen, biochemical, uHTS | SUMO1 binding to a labelled peptide, TR-FRET, 1 h | inhibition, % at 20 µM | actives 0.33% (n = 360,000) | AID 602429, 2012; in the data active = inhibition above about 37%
NadD block = inhibitors of S. aureus NadD, primary screen, biochemical, colorimetric, uHTS; Nicotinate-nucleotide adenylyltransferase NadD (Staphylococcus aureus N315); purified NadD enzyme, colorimetric absorbance read-out; inhibition, % at 20 µM; actives 0.78% (n = 360,000); in the data active = inhibition above about 26%
LMPTP block = LMPTP phosphatase inhibitors, primary screen, biochemical, fluorescence intensity, uHTS. actives 0.22% (n = 360,000). Low molecular weight phosphotyrosine protein phosphatase (Homo sapiens), P24666. recombinant LMPTP-A, OMFP fluorogenic substrate. inhibition, % at 20 µM;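 active = compounds that cut the enzyme signal by at least half of the control window in the single-dose screen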;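 note: plate controls were DMSO wells with enzyme plus substrate for no effect and substrate without enzyme for full effect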
Target sequence (P24666 whole entry, looked up): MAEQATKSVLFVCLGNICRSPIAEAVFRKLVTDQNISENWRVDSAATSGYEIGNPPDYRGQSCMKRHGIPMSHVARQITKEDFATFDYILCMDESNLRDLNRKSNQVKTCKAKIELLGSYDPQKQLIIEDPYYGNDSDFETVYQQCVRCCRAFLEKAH
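Test system: LMPTP-A phosphatase enzyme. Amount: LMPTP-A at 0.625 nM final in the reaction. Reagent: OMFP substrate, 400 µM final. Times: 50 min at room temperature. Signal: endpoint fluorescence intensity from OMFP dephosphorylation. Read-out basis: % inhibition. Benchmarks: no-enzyme and uninhibited controls.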
Scp1 inh = Scp-1 phosphatase inhibitors, primary screen, biochemical, colorimetric, uHTS | AID 493091, 2011 | Recombinant Scp1, phosphopeptide, malachite green phosphate absorbance | Carboxy-terminal domain RNA polymerase II polypeptide A small phosphatase 1 (Homo … | inhibition, % at 20 µM | actives 0.88% (n = 340,000);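 active = inhibition above about 50% at 20 µM, limit read from the data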;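 note: plate controls were DMSO wells with enzyme for no effect and wells lacking enzyme for full effect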
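Material: truncated SCP-1 phosphatase (76-261aa) / Buffer or medium: 50 mM Tris acetate pH 5.5, 0.005% Tween-20, 10 mM MgCl2 / Compound dosing: one concentration, 20 µM, with 1.0% DMSO / Incubation: 45 min room-temperature reaction, 5 min colour, 30 min stabiliser / Detection: colorimetric free-phosphate detection, absorbance 630 nm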
Scp1 confirm = Scp-1 phosphatase inhibitors, retest, confirmation, biochemical, colorimetric, single concentration. shares compounds with Scp1 inh. recombinant SCP-1 catalytic domain, phosphate release, malachite green absorbance. inhibition, % at 20 µM. actives 61% (n = 2,500). AID 540281, 2011;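 note: plate controls were DMSO with enzyme for no effect and buffer wells lacking enzyme for full effect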
MG interference = colorimetric readout interference by compounds, confirmation, artefact control for Scp-1 inhibitor project, biochemical, single concentration; 2,500 tested, under 10 active; shares compounds with Scp1 inh; apparent inhibition (interference), % at 20 µM; Colorimetric interference counterscreen, malachite green absorbance 630 nm;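 note: compounds added after enzyme reaction finished so only phosphate colour detection is probed; plate controls were DMSO wells with completed Scp-1 reaction for no effect and substrate wells lacking enzyme for full effect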
Scp1 DSF = Scp-1 binding by thermal shift, confirmation, orthogonal assay for Scp-1 inhibitor project, biophysical, differential scanning fluorimetry | shares compounds with Scp1 inh | Recombinant SCP1, Sypro Orange thermal shift Tm | thermal shift relative to vanadate control, % at 40 µM | actives 25% (n = 1,500) | AID 540329, 2011;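 active = substances whose mean melting-temperature shift, as a percentage of the reference inhibitor's shift, reaches about 5.3%, limit read from the data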;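 note: 0% = Tm of DMSO wells and 100% = Tm with sodium orthovanadate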
DNMT1 inh conf = DNMT1 methyltransferase inhibitor retest, confirmation, biochemical, molecular beacon, fluorescence, single concentration; DNMT1 molecular beacon HinP1I cleavage; inhibition, % at 10 µM; actives 8% (n = 2,300); shares compounds with DNMT1 inh;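 active = average inhibition of at least 30% in the single-concentration confirmation test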
DNMT1 interf = beacon fluorescence artifact counter-screen; shares compounds with DNMT1 inh; DNMT1 molecular beacon spectral interference counterscreen, fluorescence 485/520; actives 1% (n = 2,300); activation (fluorescence interference), % at 10 µM;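 active = activation of at least 30% at 10 µM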;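 note: DNMT1 catalytic domain with a HinP1I cleavage step and a FAM/dabcyl DNA beacon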
* marks the source's active call; other numbers are inactive results; . = not tested or not shown.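 Rule for the calls, unless noted: active = inhibition of at least 30% at 20 µM; inactive = the rest.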

SMILES	DNMT1 inh	STEP inh	SUMO1 PPI mod	NadD block	LMPTP block	Scp1 inh	Scp1 confirm	MG interference	Scp1 DSF	DNMT1 inh conf	DNMT1 interf
O=C(NCCCN1CCCC1=O)c1ccc(S(=O)(=O)Nc2cccc(C(F)(F)F)c2)cc1	-0.4	-3.7	-1.9	-7.5	-0.3	-5.8	.	.	.	.	.
COc1ccc2cc3c(N)nn(C(=O)c4ccc(Cl)c([N+](=O)[O-])c4)c3nc2c1	83.2*	89.1*	0.2	16.4	65.1*	93.7*	73.6*	-17.2	8.2*	9.3	-8.3
CCOc1cccc(=O)c2c(C)n(-c3ccc(C(=O)O)cc3)c(C)c12	93.6*	31.0	40.5*	12.4	2.9	60.0*	54.7*	-3.5	15.1*	1.9	-0.4
CN(CC(=O)Nc1c(Cl)cccc1Cl)C(=O)c1cccc(-n2cccc2)c1	68.5*	1.4	17.6	1.3	10.3	83.5*	48.5*	-26.8	0.9	-0.6	0.7
CS(=O)(=O)c1ccc(-c2sc3ccccc3c2C(=O)N2CCN(c3ccc(F)cc3)CC2)cc1	60.1*	-2.7	-0.7	9.8	6.4	68.4*	63.2*	-10.1	4.2	9.9	0.8
N#Cc1ccccc1S(=O)(=O)N1CCN(C(=O)c2cc3c(s2)CCC3)CC1	56.2*	28.0	10.2	-2.9	42.2	97.8*	70.0*	-12.6	-16.7	3.5	1.4
O=Cc1ccc2oc3nc4n(c(=O)c3c(=O)c2c1)CCCS4	94.3*	4.8	24.6	10.3	45.2	80.4*	66.9*	-10.7	-3.9	-3.6	-0.9
COc1ccc2c(c1)C(=NNC(=O)c1ccccn1)c1cc(OC)ccc1-2	88.3*	31.3	10.3	-7.1	29.2	81.2*	61.7*	-12.6	0.0	1.8	-3.5
O=C(c1ccco1)N1CCN(C(=O)c2ccc(-c3ccc([N+](=O)[O-])cc3)o2)CC1	63.0*	10.7	74.3*	23.5	46.0	89.8*	7.5	-19.2	.	4.4	3.5
O=C1CC(NS(=O)(=O)c2cccnc2)CN1c1ccc(F)cc1 (centres undefined)	1.1	-0.5	1.6	1.8	-0.1	3.7	.	.	.	.	.
Cc1nc2ccc(NC(=O)Cc3ccccc3F)cc2s1	4.5	-9.2	-0.7	-1.4	-0.1	10.6	.	.	.	.	.
O=c1c2ccccc2nc2sc(Nc3ccc(F)cc3)nn12	49.6	36.9	-61.3	-1.7	3.7	92.4*	74.3*	-17.3	-10.2	1.9	-1.3
COc1cccc(C(=O)N(C)Cc2c(C)nn(C3CCS(=O)(=O)C3)c2C)c1 (centres undefined)	1.5	-0.9	1.3	3.3	-0.4	7.1	.	.	.	.	.
O=C(O)C1CC(c2ccc(F)cc2)=NO1 (centres undefined)	86.2*	-0.1	5.4	-13.9	-1.9	52.4*	34.2*	-16.7	-5.0	13.2	3.8
Cc1ccc(Cn2c(C(C)Nc3nc(-c4ccc(Cl)cc4)cs3)nc3cc(C(=O)NCCCO)ccc32)cc1 (centres undefined)	-34.9	-3.1	3.0	2.5	1.4	-4.4	.	.	.	.	.
Cc1onc(-c2ccccc2)c1C(=O)Nc1sc2c(c1C#N)CCC(C)C2 (centres undefined)	-0.2	1.1	2.7	5.1	2.8	-8.9	.	.	.	.	.
OC(CNCCC(c1ccccc1)c1ccccc1)COc1ccccc1 (centres undefined)	-1.7	1.4	-8.7	-0.2	0.8	6.3	.	.	.	.	.
CN(CC(=O)Nc1cccc(F)c1)C(=O)c1cccc(-n2cccc2)c1	90.6*	-0.1	15.3	4.4	8.1	77.2*	61.1*	-13.1	6.7*	13.3	0.1
Nc1cc(Cl)ccc1N1C(=O)CCC1=O	-4.6	-1.1	1.6	-4.3	-0.4	-4.5	.	.	.	.	.
O=C1CCCN1CCCNC(=S)Nc1ccccc1Cl	3.2	4.8	0.5	-2.8	-0.8	-5.2	1.0	3.1	.	.	.
COc1ccc(S(=O)(=O)N2Cc3ccccc3CC2C(=O)O)cc1 (centres undefined)	60.4*	3.9	19.0	3.1	0.4	74.6*	64.5*	-15.1	0.5	0.5	-1.5
N#Cc1ccccc1S(=O)(=O)N1CCN(C(=O)C2COc3ccccc3O2)CC1 (centres undefined)	66.7*	6.2	3.5	-4.6	19.4	74.1*	73.0*	-9.5	-9.1	1.9	3.9
CCN(CC)CCNc1cccc2sc3ccccc3c(=O)c12	46.4	-0.5	-33.0	-2.8	1.3	.	.	.	.	.	.
Cn1c(SCC(=O)Nc2ccccc2)nc(O)cc1=O	-6.8	2.5	7.3	2.4	-0.8	-4.4	-6.8	-3.5	.	.	.
O=C(CC[C@H]1O[C@@H](n2cnc3c(NC(=O)c4ccccc4)ncnc32)[C@H](O)[C@@H]1O)NCc1cccc2ccccc12	2.1	1.0	-5.8	-1.1	-0.2	.	.	.	.	.	.
CC1CCN(C(=O)CNC(=O)CNC(=O)Cc2ccccc2)CC1	2.9	-2.0	4.8	-0.8	-0.7	-1.8	.	.	.	.	.
Cc1cc(/C=C2\SC(=S)NC2=O)c(C)n1-c1ccccc1	21.0	-0.4	-3.2	25.8	3.9	3.8	.	.	.	.	.
Cc1ccc(C)c(NC(=O)CN(C)C(=O)c2cccc(-n3cccc3)c2)c1	94.3*	3.6	14.8	-1.0	8.2	79.3*	57.7*	-20.8	-8.1	8.8	1.5
